Data set [1] in a line: Cmax in ICR mouse at 10 mg/kg, iv measured upto 24 hrs by LC-MS/MS analysis. The format is ADME, organism-based. On the set-up: route intravenous, dose 10 mg/kg, time <=24. The note with it: in vivo. The procedure, abridged:
(§1)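 Single dose in male ICR mice, 10 mg/kg iv or 30 mg/kg po, dissolved in 5% DMSO/95% saline. Blood drawn by catheter at 0, 5, 15, 30 min and 1, 2, 4, 6, 8, 24 h. Plasma spun 6800g 6 min at 2−8 °C, stored −80 °C, quantified by LC−MS/MS. Noncompartmental parameters, mean ± SD, n = 6.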

Data set [2] can be described thus: Induction of apoptosis in human 921 cells assessed as late apoptotic cells at 15 uM after 48 hrs by Annexin-V-FITC/propidium iodide staining based flow cytometry (reference value: 2.52%). The format is functional. A general note: In flow cytometry, cells or beads pass a laser one at a time.
A short description of data set [3]: Half life in ICR mouse at 10 mg/kg, iv measured upto 24 hrs by LC-MS/MS analysis. The format is ADME, organism-based. The conditions noted are these: in vivo. In a few lines: as §1
Data set [4] in a line: Toxicity in nude BALB/c mouse xenografted with human MP41 cells assessed as morphological changes in heart tissue at 10 to 30 mg/kg, ip administered once daily for 21 days and measured every 3 days by HE staining based assay. The format is organism-based. The note with it: in vivo, 504 h, dose 10-30 mg/kg, time 21 day. In a few lines:
(§2)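 Nude BALB/c mice bearing serially passaged MP41 tumour slices (tertiary recipients, n = 8/group, randomized) dosed ip daily for 21 days at 10 or 30 mg/kg/d or vehicle. Body weight monitored every 3 days. Tissues collected at sacrifice, fixed in 4% paraformaldehyde 24 h, paraffin-embedded, H&E stained, viewed at ×100.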

In data set [5] the test system is MP41. The data set is described as follows: Inhibition of cell invasion in human MP41 cells at 5 to 15 uM incubated for 48 hrs by transwell assay. In kind it is functional, cell-based. The note with it: dose 5-15 µM. The procedure, abridged: (§3)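 92.1 or MP41 cells (1 × 10⁴/well) seeded in serum-free medium in the upper transwell chamber, with 20% FBS medium below. Left overnight, then treated 48 h. Non-migrated cells swabbed off; cells on the lower side stained with crystal violet 30 min and counted by light microscopy (×40 for migration, ×100 for invasion). Mean ± SD, n = 3.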

Data set [6] relates to MP41. The data set is described as follows: Inhibition of cell migration in human MP41 cells at 30 uM incubated for 48 hrs by Transwell migration assay. In kind it is functional, cell-based. The procedure, abridged:
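Transwell migration: 92.1 and MP41 cells (RPMI-1640, 10% FBS) seeded 1 × 10⁴/well in upper chamber in serum-free medium, 20% FBS medium below; overnight at 37 °C, then compound for 48 h. Non-migrated cells swabbed off; lower cells crystal violet-stained 30 min, counted by light microscopy. Mean SD of three independent experiments.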

A short description of data set [7]: (§4) Antiproliferative activity against human 92.1 cells assessed as inhibition of cell growth after 72 hrs by CCK8 assay. The format is functional, cell-based. The conditions noted are these: Homo sapiens, 921, 72 h. In a few lines:
(§5)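 92.1 or MP41 cells in RPMI-1640 with 10% FBS were seeded at 3 × 10³ cells/well. Exposed to serial concentrations for 72 h at 37 °C, 5% CO₂. CCK-8 added for 1−4 h, absorbance read at 450 nm. IC₅₀ from concentration−response curve fit, mean ± SD.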
In general terms: Tetrazolium dyes change colour on reduction, which living cells bring about.

Data set [8] deals with 921. Described as §4. The format is functional, cell-based. The procedure, abridged: as §5
The nature of data set [9]: Half life in ICR mouse at 30 mg/kg, po measured upto 24 hrs by LC-MS/MS analysis. The format is ADME, organism-based. The note with it: in vivo. The procedure, abridged: as §1
Data set [10] can be described thus: Induction of apoptosis in human 921 cells assessed as early apoptotic cells at 15 uM after 48 hrs by Annexin-V-FITC/propidium iodide staining based flow cytometry (reference value: 3.39%). In kind it is functional.
The nature of data set [11]: Induction of apoptosis in human 921 cells assessed as viable cells at 15 uM after 48 hrs by Annexin-V-FITC/propidium iodide staining based flow cytometry (reference value: 93.8%). In kind it is functional. The note with it: read-out: Activity.
For data set [12], the target named is T1, GNAQ/GNA11 (Homo sapiens) (UniProt P50148+P29992). The data set is described as follows: Inhibition of Galphaq/11 in human MP41 cells xenografted mouse tumor tissue assessed as inhibition of ERK phosphorylation at 10 to 30 mg/kg, ip administered for 21 consecutive days by Western blot analysis. In kind it is organism-based. The note with it: dose 10-30 mg/kg, time 21.0 day. The procedure, abridged:
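MP41 xenograft tumours from mice given 10 or 30 mg/kg/day ip for 21 consecutive days were analysed by Western blot. Probed for p-YAP, YAP, p-ERK and ERK, with GAPDH as loading control. Representative of triplicate experiments.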

The test system of data set [13] is CHO. Kind of data set: Induction of morphological changes in chinese hamster CHO cells overexpressing M1 receptor upto 20 uM by light microscopic analysis. The format is cell-based, Cricetulus griseus. In a few lines: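 CHO-M₁ cells were treated with compound at 10 or 20 μM for 2 h, and changes in cell morphology were examined by microscopy.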
Data set [14] concerns CHO. Kind of data set: Cytotoxicity against chinese hamster CHO cells overexpressing M1 receptor assessed as cell viability upto 20 uM for 24 hrs by CCK8 assay. The format is cell-based, Cricetulus griseus. The procedure, abridged: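 CHO cells stably expressing the M₁ receptor were treated with a range of compound concentrations for 2 h or 24 h. Viability measured by CCK-8 and given as percentage. Mean ± SD of three independent experiments.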

A short description of data set [15]: (§6) Antiproliferative activity against human MP41 cells assessed as inhibition of cell growth after 72 hrs by CCK8 assay. In kind it is functional, cell-based. The note with it: MP41, 72 h. In a few lines: as §5
In data set [16] the test system is MP41. The data set is described as §6. The format is functional, cell-based. In a few lines: as §5
The subject of data set [17] is 921. The data set is described as follows: Inhibition of cell migration in human 921 cells at 15 uM incubated for 48 hrs by transwell migration assay. In kind it is functional, cell-based. The procedure, abridged: as §3
For data set [18], the target named is T1, GNAQ/GNA11 (Homo sapiens). Kind of data set: Inhibition of Galphaq/11 in human MP41 cells assessed as reduction in ERK phosphorylation at 15 to 30 uM after 48 hrs by Western blot analysis. In kind it is cell-based. The conditions noted are these: dose 15-30 µM. In a few lines:
(§7)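 92.1 and MP41 cells plated overnight, then exposed to compound 48 h. Lysed in ice-cold buffer and protein quantified by BCA. Resolved on 8−12% SDS−PAGE and transferred to PVDF. Probed for p-YAP Ser127, total YAP, p-ERK1/2 Thr202/Tyr204 and total ERK1/2, with GAPDH as loading control. ECL detection, triplicate.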
In general terms: In western blotting, separated proteins are transferred to a membrane and probed.

Data set [19] in a line: Toxicity in nude BALB/c mouse xenografted with human MP41 cells assessed as morphological changes in spleen tissue at 10 to 30 mg/kg, ip administered once daily for 21 days and measured every 3 days by HE staining based assay. In kind it is organism-based. The conditions noted are these: in vivo, 504 h, dose 10-30 mg/kg, time 21 day. In a few lines: as §2
The nature of data set [20]: Induction of apoptosis in human MP41 cells assessed as viable cells at 30 uM after 48 hrs by Annexin-V-FITC/propidium iodide staining based flow cytometry (reference value: 93.6%). The format is functional. The conditions noted are these: read-out: Activity.
Data set [21] is described as follows: Toxicity in nude BALB/c mouse xenografted with human MP41 cells assessed as morphological changes in kidney tissue at 10 to 30 mg/kg, ip administered once daily for 21 days and measured every 3 days by HE staining based assay. The format is organism-based. The conditions noted are these: in vivo, 504 h, dose 10-30 mg/kg, time 21 day. The procedure, abridged: as §2

The nature of data set [22]: MRT(0 to t) in ICR mouse at 30 mg/kg, po measured upto 24 hrs by LC-MS/MS analysis. In kind it is ADME, organism-based. The note with it: in vivo. The procedure, abridged: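 Single-dose PK in male ICR mice (n = 6): 10 mg/kg iv or 30 mg/kg po, vehicle 5% DMSO/95% saline. Blood (30 μL) by catheter at 0, 5, 15, 30 min and 1, 2, 4, 6, 8, 24 h; plasma by centrifugation, stored −80 °C, measured by LC–MS/MS. Parameters from noncompartmental analysis, mean SD.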

Data set [23] has as its target T1, GNAQ/GNA11 (Homo sapiens). The data set is described as follows: Inhibition of Galphaq/11 in human 921 cells assessed as reduction in ERK phosphorylation at 15 to 30 uM after 48 hrs by Western blot analysis. The format is cell-based. The note with it: b, dose 15-30 µM. The procedure, abridged:
as §7

Each structure is given as a SMILES string. Activity calls are given as the source filed them. The calls are words filed in the database; no cut-off is given here.

The results in this text go back to ChEMBL document CHEMBL4808167, “Design, Synthesis, and Evaluation of Small Molecule Gαq/11 Protein Inhibitors for the Treatment of Uveal Melanoma” (J Med Chem, 2021).

Compound `CC[C@@H](C)[C@H](N)C(=O)N1CCn2cc(-c3ccccc3)nc2[C@@H]1CC1CCCCC1` showed a Cmax in [1] of 2610 ng/mL. The Activity in [2] is 6.99%; in [4] it was “Non-Toxic”; in the data set on 921 [8], “Dose-Dependent Effect”; in data set [10] it was 13.1%; in the data set with CHO [13] it was “Non-Toxic”; with CHO [14], “Non-Toxic”. The Activity entry is “Dose-Dependent Effect” in the data set on MP41 [16], “Non-Toxic” in [19] and “Non-Toxic” in data set [21]. Besides, the values for the half-life in [3] and in data set [9] were 1.17 h and 1.41 h, respectively. Also, the inhibition entry (in the data set on MP41 [5]; with MP41 [6]; in data set [12]; in the data set with 921 [17]; in data set [18]; in data set [23]) was “Active” each time. The IC50 was determined as 10.1 µM in data set [7] and 24.8 µM in [15]. The viability at 15 µM in data set [11] is 79.6%. For the same compound, the viability at 30 µM in data set [20] was determined as 75.7%. Moreover, the MRT last at 24 h in [22] was found to be 1.88 h.

As a reminder, the Cmax is the peak of the concentration-time curve. One may read the half-life as the time in which the quantity being followed falls by half. The IC50 is the concentration that inhibits the measured activity by half. As usually defined, the MRT last is a mean duration of stay, worked out from the concentration-time curve.
